Test results taken from ChEMBL document CHEMBL2346500, “Design and synthesis of dual-action inhibitors targeting histone deacetylases and 3-hydroxy-3-methylglutaryl coenzyme A reductase for cancer treatment” (J Med Chem, 2013).

Tests used:
[1] = molecular target: T1, Protein deacetylase HDAC6 (Homo sapiens, UniProt Q9UBN7); test: Inhibition of recombinant HDAC6 (unknown origin) after 10 mins by fluorimetric analysis
T1 sequence (Q9UBN7 whole entry): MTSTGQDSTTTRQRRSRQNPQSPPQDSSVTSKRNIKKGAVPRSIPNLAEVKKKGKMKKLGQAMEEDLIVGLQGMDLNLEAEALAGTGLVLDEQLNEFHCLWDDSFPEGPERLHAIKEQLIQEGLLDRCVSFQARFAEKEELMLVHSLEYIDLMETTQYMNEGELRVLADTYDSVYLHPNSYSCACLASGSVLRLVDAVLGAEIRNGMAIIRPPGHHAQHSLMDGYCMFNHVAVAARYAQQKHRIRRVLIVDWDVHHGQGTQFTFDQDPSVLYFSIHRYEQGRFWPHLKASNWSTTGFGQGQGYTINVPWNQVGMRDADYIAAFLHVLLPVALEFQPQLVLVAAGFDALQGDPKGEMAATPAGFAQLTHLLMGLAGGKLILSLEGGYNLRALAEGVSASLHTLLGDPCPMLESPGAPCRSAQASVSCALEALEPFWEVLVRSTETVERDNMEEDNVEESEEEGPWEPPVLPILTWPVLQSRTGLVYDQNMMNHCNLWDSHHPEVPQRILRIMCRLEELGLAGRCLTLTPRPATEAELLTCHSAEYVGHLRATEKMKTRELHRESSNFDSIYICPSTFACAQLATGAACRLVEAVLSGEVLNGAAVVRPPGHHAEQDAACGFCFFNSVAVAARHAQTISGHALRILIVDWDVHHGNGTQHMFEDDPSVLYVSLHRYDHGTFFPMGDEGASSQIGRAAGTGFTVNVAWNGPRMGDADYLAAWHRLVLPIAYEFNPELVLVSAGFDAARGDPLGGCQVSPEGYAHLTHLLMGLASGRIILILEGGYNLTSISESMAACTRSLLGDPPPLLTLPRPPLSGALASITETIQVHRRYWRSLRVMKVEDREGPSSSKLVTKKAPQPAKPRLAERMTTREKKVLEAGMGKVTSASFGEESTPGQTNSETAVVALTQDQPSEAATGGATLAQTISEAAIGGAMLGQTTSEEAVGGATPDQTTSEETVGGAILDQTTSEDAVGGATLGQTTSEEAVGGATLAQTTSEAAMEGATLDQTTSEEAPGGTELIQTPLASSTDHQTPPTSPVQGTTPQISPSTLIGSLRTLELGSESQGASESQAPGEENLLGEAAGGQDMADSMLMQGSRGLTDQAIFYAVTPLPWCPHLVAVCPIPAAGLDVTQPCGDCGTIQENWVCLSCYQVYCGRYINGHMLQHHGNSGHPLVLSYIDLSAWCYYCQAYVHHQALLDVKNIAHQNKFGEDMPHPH

Histone deacetylase 2 = Histone deacetylase 2 (Homo sapiens, UniProt Q92769); test: Inhibition of recombinant HDAC2 (unknown origin) after 10 mins by fluorimetric analysis
Sequence of Histone deacetylase 2 (Q92769 whole entry): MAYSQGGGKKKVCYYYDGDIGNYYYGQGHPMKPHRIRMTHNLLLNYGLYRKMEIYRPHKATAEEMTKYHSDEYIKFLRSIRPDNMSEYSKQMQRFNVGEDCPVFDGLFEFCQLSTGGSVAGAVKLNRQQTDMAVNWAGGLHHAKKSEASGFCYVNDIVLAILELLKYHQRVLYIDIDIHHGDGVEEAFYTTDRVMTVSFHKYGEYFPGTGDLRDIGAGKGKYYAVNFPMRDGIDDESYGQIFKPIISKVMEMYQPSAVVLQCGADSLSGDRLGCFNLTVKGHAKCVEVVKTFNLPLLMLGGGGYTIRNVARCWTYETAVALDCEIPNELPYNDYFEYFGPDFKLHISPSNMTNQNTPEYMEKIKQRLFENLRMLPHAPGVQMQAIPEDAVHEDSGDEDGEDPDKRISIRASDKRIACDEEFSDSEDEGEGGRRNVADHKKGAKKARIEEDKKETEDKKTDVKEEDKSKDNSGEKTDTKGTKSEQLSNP

Histone deacetylase 1 = Histone deacetylase 1 (Homo sapiens, UniProt Q13547); test: Inhibition of recombinant HDAC1 (unknown origin) after 10 mins by fluorimetric analysis
Sequence of Histone deacetylase 1 (Q13547 whole entry): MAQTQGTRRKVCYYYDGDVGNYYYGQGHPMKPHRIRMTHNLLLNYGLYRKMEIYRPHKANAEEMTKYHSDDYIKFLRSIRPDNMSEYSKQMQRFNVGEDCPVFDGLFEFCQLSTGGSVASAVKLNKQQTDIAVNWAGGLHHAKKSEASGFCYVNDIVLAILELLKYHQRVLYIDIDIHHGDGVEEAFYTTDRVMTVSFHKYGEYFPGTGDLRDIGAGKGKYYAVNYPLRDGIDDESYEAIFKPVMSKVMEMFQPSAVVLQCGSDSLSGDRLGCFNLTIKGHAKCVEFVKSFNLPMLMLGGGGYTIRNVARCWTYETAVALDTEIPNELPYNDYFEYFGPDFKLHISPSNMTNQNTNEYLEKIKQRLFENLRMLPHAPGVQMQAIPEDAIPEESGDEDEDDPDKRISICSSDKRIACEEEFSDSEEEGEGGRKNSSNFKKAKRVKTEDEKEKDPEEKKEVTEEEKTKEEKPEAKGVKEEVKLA

[2] = molecular target: T2, 3-hydroxy-3-methylglutaryl-coenzyme A reductase (Homo sapiens, UniProt P04035); test: Inhibition of recombinant HMG-CoA reductase (unknown origin) after 10 mins by spectrophotometric analysis
T2 sequence (P04035 whole entry): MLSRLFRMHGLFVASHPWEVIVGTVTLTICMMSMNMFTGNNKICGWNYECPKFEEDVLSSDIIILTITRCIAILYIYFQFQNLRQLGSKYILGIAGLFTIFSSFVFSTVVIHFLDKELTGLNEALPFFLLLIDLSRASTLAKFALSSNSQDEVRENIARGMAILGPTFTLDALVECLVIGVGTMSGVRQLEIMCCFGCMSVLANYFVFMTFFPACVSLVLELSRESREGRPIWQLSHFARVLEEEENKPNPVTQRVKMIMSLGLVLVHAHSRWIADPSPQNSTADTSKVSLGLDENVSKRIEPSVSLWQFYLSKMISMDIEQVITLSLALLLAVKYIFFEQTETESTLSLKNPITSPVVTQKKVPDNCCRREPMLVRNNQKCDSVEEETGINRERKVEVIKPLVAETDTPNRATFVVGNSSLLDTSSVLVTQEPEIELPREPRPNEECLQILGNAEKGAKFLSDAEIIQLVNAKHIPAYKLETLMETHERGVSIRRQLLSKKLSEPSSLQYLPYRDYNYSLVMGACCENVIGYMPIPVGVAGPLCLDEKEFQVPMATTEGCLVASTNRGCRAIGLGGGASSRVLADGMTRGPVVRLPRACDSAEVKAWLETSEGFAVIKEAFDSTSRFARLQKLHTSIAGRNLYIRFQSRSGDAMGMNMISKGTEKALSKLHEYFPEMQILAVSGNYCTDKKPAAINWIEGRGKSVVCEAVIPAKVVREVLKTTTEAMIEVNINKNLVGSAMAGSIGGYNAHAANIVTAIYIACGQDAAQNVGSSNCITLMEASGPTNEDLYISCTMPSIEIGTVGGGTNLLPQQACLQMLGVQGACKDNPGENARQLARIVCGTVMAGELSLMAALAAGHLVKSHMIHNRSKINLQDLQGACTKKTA

A549 [3] = test: Selectivity index, ratio of IC50 for human HS68 cells to IC50 for human A549 cells; format: functional
A549 [4] = test: Selectivity index, ratio of IC50 for mouse MEF cells to IC50 for human A549 cells; format: functional
Hs68 = test: Cytotoxicity against human HS68 cells after 72 hrs by MTT assay; format: ADME, cell-based; conditions: Hs68, 72 h
MEF = test: Cytotoxicity against mouse MEF cells after 72 hrs by MTT assay; format: ADME, cell-based
A549 [5] = test: Cytotoxicity against human A549 cells after 72 hrs by MTT assay; format: functional, cell-based; conditions: A549, 72 h
[6] = molecular target: T3, Protein deacetylase HDAC6 (Homo sapiens) (UniProt Q9UBN7); test: Inhibition of HDAC6 in human A549 cells assessed as increase in tubulin acetylation after 24 hrs by Western blotting analysis; format: cell-based
T3 sequence (whole entry): T1 sequence (Q9UBN7 whole entry)
Method in brief: (§1)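 A549 cells (DMEM, 10% FBS, penicillin/streptomycin, 5% CO2) exposed to compounds at indicated doses for 24 h. Cells lysed on ice, total lysates run on SDS–PAGE and immunoblotted with antibodies to acetyl-histone H3, acetyl-tubulin and actin. Loading normalised to β-actin.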

[7] = molecular target: Histone deacetylase (Homo sapiens) (UniProt Q13547+O15379+Q9UBN7+Q92769+Q9UQL6+Q8WUI4+Q9BY41+Q96DB2+P56524+Q9UKV0+Q969S8); test: Inhibition of class 1 HDAC in human A549 cells assessed as increase in histone acetylation after 24 hrs by Western blotting analysis; format: cell-based; method in brief: as §1
[8] = molecular target: T2, 3-hydroxy-3-methylglutaryl-coenzyme A reductase; test: Inhibition of HMG-CoA reductase in human A549 cells after 5 mins by spectrophotometric analysis

| IC50 [1] [nM] | IC50 (Histone deacetylase 2) [nM] | IC50 (Histone deacetylase 1) [nM] | IC50 [2] [nM] | inhibition [6] | inhibition [7] | Structure (SMILES) | Ratio IC50 (A549 [3]) | Ratio IC50 (A549 [4]) | IC50 (Hs68) [nM] | IC50 (MEF) [nM] | IC50 (A549 [5]) [nM] | IC50 [8] [nM] |
| --- | --- | --- | --- | --- | --- | --- | --- | --- | --- | --- | --- | --- |
| 140 | 658 | 122 | – | – | – | C[C@H]1C=C2C=C[C@H](C)[C@H](CC[C@@H]3C[C@@H](O[Si](C)(C)C(C)(C)C)CC(=O)O3)[C@H]2[C@@H](OC(=O)NCCCCCCC(=O)NO)C1 | – | – | – | – | – | – |
| – | – | – | > 10000 | – | – | O=C(CCCCCCC(=O)Nc1ccccc1)NO [VORINOSTAT] | – | – | – | – | – | – |
| 69.5 | 414 | 63.4 | 13.1 | Dose-dependent effect | Dose-dependent effect | CCC(C)(C)C(=O)O[C@H]1C[C@@H](C)C=C2C=C[C@H](C)[C@H](CC[C@@H](O)C[C@@H](O)CC(=O)NO)[C@H]21 | >5 | >5 | > 100000 | > 100000 | – | 7900 |
| 34 | 882 | 125 | – | Dose-dependent effect | Dose-dependent effect | C[C@H]1C=C2C=C[C@H](C)[C@H](CC[C@@H]3C[C@@H](O[Si](C)(C)C(C)(C)C)CC(=O)O3)[C@H]2[C@@H](OC(=O)NCc2ccc(-c3cn(CCCCCCC(=O)NO)nn3)cc2)C1 | – | – | – | – | – | – |
| 86.6 | – | 123 | 12.3 | Dose-dependent effect | Dose-dependent effect | CC(C)c1c(C(=O)Nc2ccccc2)c(-c2ccccc2)c(-c2ccc(F)cc2)n1CC[C@@H](O)C[C@@H](O)CC(=O)NO | >5.7 | >5.7 | > 100000 | > 100000 | – | 5700 |
| 127 | 463 | 159 | – | Dose-dependent effect | Dose-dependent effect | C[C@H]1C=C2C=C[C@H](C)[C@H](CC[C@@H]3C[C@@H](O[Si](C)(C)C(C)(C)C)CC(=O)O3)[C@H]2[C@@H](OC(=O)Nc2ccc(-c3cn(CCCCCCC(=O)NO)nn3)cc2)C1 | – | – | – | – | – | – |

The remaining lines, values behind:

| Structure (SMILES) | IC50 [1] [nM] | IC50 (Histone deacetylase 2) [nM] | IC50 (Histone deacetylase 1) [nM] | IC50 [2] [nM] | inhibition [6] | inhibition [7] | Ratio IC50 (A549 [3]) | Ratio IC50 (A549 [4]) | IC50 (Hs68) [nM] | IC50 (MEF) [nM] | IC50 (A549 [5]) [nM] | IC50 [8] [nM] |
| --- | --- | --- | --- | --- | --- | --- | --- | --- | --- | --- | --- | --- |
| CCC(C)(C)C(=O)O[C@H]1C[C@@H](C)C=C2C=C[C@H](C)[C@H](CC[C@@H]3C[C@@H](O)CC(=O)O3)[C@H]21 [SIMVASTATIN] | – | – | – | – | – | – | 1.6 | 2.3 | 26400 | 36700 | 16300 | – |
| CC(C)c1nc(N(C)S(C)(=O)=O)nc(-c2ccc(F)cc2)c1/C=C/[C@@H](O)C[C@@H](O)CC(=O)NO | – | – | – | – | Dose-dependent effect | Dose-dependent effect | – | – | – | – | – | 14900 |
| CC(C)c1c(C(=O)Nc2ccccc2)c(-c2ccccc2)c(-c2ccc(F)cc2)n1CC[C@@H](O)C[C@@H](O)CC(=O)O [ATORVASTATIN] | – | – | – | – | – | – | – | – | – | 30700 | – | – |
| CC[C@H](C)C(=O)O[C@H]1C[C@@H](C)C=C2C=C[C@H](C)[C@H](CC[C@@H](O)C[C@@H](O)CC(=O)NO)[C@H]21 | 51 | 468 | 64.8 | 16.8 | Dose-dependent effect | Dose-dependent effect | >5.6 | >5.6 | > 100000 | > 100000 | – | 15900 |
| CC[C@H](C)C(=O)O[C@H]1C[C@@H](C)C=C2C=C[C@H](C)[C@H](CC[C@@H]3C[C@@H](O)CC(=O)O3)[C@H]21 [LOVASTATIN] | – | – | – | – | – | – | – | – | 23200 | 35000 | – | – |
